The source of these data is ChEMBL document CHEMBL1141882, “Synthesis and biological testing of purine derivatives as potential ATP-competitive kinase inhibitors” (J Med Chem, 2005).

In assay [1] the target is Mitogen-activated protein kinase 10 (Rattus norvegicus) (UniProt P49187). Kind of assay: Inhibition of rat c-Jun N-terminal kinase-3 at 30 uM. The procedure, abridged:
(§1)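 Kinase activity assayed with ATP at 100 µM, deliberately higher than usual assay ATP levels because the inhibitors are assumed ATP-competitive. Results are reported as percent inhibition of each kinase.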

Assay [2] deals with RAC-alpha serine/threonine-protein kinase (Homo sapiens) (UniProt P31749). Kind of assay: Inhibition of human Protein kinase B alpha at 30 uM. The procedure, abridged: as §1
Assay [3] addresses Mitogen-activated protein kinase 14 (Homo sapiens) (UniProt Q16539). In words: Inhibition of human stress-activated protein kinase-2 alpha (p38 MAP-kinase) at 30 uM. An outline of the steps: as §1
Assay [4] has as its target Dual specificity mitogen-activated protein kinase kinase 1 (Homo sapiens) (UniProt Q02750). Kind of assay: Inhibition of human Mitogen activated protein kinase kinase 1 (MEK1) at 30 uM. The procedure, abridged:
as §1

In assay [5] the target is Protein kinase C alpha type (Homo sapiens) (UniProt P17252). Kind of assay: Inhibition of human Protein kinase C alpha. Set-up: concentration or dose not given beside the values. The settings on record: concentration not given here.
The target of assay [6] is cAMP-dependent protein kinase (PKA) (Homo sapiens) (UniProt P22694+P17612+P22612). In words: Inhibition of human cAMP-dependent protein kinase (PKA). It is filed as protein assay. Set-up: concentration or dose not given beside the values. The settings on record: concentration not given here.
Assay [7] has as its target Ca2+/calmodulin-dependent protein kinase II (CaM kinase II) (Rattus norvegicus) (UniProt P11275+P08413+P15791+P11730). Kind of assay: Inhibition of rat Calcium/calmodulin-dependent protein kinase type II at 30 uM. The class given is protein assay. The procedure, abridged:
as §1

Assay [8] has as its target Glycogen synthase kinase-3 beta (Homo sapiens) (UniProt P49841). In words: Inhibition of human Glycogen synthase kinase-3 beta at 30 uM. An outline of the steps:
as §1

The target in assay [9] is Mitogen-activated protein kinase 8 (Homo sapiens) (UniProt P45983). Kind of assay: Inhibition of human c-Jun N-terminal kinase-1 alpha-1 at 30 uM. An outline of the steps:
as §1

The target of assay [10] is Mitogen-activated protein kinase 9 (Homo sapiens) (UniProt P45984). In words: Inhibition of human c-Jun N-terminal kinase-2 alpha-2 at 30 uM. The procedure, abridged: as §1
Chain of Mitogen-activated protein kinase 9 (Homo sapiens) (P45984 whole entry, looked up): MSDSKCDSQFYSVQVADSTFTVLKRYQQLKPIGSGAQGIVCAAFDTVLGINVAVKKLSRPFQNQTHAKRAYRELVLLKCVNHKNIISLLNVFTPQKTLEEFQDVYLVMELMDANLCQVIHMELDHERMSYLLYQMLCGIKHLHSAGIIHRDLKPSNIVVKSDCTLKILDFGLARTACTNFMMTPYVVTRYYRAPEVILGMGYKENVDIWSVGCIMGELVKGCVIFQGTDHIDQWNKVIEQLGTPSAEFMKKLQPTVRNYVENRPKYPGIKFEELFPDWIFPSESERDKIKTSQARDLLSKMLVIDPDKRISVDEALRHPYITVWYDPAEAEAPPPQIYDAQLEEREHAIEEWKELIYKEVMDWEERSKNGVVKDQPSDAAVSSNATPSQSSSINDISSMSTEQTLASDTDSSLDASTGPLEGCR
Assay [11] has as its target Mitogen-activated protein kinase 1 (Homo sapiens) (UniProt P28482). In words: Inhibition of human Mitogen-activated protein kinase 2 at 30 uM. An outline of the steps: as §1
Assay [12] has as its target Tyrosine-protein kinase Lck (Homo sapiens) (UniProt P06239). Kind of assay: Inhibition of human lymphocyte protein tyrosine kinase Lck at 30 uM. An outline of the steps:
as §1

The target in assay [13] is RAF proto-oncogene serine/threonine-protein kinase (Homo sapiens) (UniProt P04049). In words: Inhibition of human RAF proto-oncogene serine/threonine-protein kinase at 30 uM. The procedure, abridged: as §1
Chain of RAF proto-oncogene serine/threonine-protein kinase (Homo sapiens) (P04049 whole entry): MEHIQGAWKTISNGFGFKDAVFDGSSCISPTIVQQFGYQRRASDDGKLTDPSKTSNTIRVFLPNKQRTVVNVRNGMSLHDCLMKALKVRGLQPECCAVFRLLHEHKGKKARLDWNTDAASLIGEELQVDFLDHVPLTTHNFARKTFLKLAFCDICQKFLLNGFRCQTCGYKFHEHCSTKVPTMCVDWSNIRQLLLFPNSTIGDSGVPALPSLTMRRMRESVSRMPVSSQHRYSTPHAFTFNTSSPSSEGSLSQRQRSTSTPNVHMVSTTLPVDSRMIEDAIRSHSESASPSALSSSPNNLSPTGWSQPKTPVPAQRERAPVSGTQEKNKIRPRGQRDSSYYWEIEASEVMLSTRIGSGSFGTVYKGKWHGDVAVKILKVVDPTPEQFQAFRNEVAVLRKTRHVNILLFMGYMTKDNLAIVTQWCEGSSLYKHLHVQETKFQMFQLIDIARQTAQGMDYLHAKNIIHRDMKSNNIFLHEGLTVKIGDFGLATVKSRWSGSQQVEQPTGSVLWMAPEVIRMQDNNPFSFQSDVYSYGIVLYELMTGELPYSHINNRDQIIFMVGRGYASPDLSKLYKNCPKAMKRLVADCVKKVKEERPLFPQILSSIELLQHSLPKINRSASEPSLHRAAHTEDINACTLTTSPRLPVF
Assay [14] addresses Rho-associated protein kinase 2 (Homo sapiens) (UniProt O75116). Kind of assay: Inhibition of human Rho-dependent protein kinase-II at 30 uM.

Chain of Mitogen-activated protein kinase 8 (Homo sapiens) (P45983 whole entry): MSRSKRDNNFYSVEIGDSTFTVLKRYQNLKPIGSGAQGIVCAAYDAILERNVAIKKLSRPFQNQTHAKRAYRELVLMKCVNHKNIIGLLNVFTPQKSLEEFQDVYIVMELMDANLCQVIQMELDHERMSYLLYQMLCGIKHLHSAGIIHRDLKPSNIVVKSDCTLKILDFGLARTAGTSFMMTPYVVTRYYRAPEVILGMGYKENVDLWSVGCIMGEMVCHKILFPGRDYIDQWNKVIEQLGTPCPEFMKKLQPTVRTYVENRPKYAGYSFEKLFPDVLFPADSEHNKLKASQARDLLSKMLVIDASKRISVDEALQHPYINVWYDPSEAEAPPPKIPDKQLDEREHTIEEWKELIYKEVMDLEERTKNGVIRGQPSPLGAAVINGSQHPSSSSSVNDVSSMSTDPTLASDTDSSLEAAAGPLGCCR
Chain of Glycogen synthase kinase-3 beta (Homo sapiens) (P49841 whole entry, looked up): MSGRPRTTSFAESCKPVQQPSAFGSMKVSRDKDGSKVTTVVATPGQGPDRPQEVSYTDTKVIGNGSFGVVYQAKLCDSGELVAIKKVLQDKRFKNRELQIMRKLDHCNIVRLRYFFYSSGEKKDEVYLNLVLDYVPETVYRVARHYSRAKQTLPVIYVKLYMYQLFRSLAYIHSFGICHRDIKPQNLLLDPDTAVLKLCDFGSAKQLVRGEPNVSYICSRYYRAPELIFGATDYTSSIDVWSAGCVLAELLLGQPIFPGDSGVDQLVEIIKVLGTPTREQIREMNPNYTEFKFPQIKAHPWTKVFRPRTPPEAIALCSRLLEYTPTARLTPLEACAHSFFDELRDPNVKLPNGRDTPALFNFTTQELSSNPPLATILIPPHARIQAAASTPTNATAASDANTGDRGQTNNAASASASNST
Chain of Mitogen-activated protein kinase 1 (Homo sapiens) (P28482 whole entry): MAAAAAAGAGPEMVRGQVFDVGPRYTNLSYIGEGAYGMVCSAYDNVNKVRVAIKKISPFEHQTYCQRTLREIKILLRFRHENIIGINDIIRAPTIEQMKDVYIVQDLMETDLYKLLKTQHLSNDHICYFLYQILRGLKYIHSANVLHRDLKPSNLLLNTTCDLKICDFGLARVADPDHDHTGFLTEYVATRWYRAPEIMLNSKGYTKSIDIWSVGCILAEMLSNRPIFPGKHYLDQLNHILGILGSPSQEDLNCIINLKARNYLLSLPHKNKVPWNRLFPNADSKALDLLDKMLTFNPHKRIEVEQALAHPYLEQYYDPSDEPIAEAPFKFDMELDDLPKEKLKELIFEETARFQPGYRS
Chain of Dual specificity mitogen-activated protein kinase kinase 1 (Homo sapiens) (Q02750 whole entry): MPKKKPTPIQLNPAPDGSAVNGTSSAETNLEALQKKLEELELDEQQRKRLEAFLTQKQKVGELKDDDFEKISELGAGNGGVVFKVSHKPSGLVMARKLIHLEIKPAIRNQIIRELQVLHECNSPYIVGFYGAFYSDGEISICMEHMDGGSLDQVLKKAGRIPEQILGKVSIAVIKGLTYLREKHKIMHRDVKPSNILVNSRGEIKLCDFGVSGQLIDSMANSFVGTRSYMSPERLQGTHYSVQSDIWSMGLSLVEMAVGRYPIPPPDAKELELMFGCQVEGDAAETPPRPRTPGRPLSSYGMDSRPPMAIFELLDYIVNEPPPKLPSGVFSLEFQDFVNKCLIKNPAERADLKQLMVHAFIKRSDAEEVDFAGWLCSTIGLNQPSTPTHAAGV
Chain of Rho-associated protein kinase 2 (Homo sapiens) (O75116 whole entry, looked up): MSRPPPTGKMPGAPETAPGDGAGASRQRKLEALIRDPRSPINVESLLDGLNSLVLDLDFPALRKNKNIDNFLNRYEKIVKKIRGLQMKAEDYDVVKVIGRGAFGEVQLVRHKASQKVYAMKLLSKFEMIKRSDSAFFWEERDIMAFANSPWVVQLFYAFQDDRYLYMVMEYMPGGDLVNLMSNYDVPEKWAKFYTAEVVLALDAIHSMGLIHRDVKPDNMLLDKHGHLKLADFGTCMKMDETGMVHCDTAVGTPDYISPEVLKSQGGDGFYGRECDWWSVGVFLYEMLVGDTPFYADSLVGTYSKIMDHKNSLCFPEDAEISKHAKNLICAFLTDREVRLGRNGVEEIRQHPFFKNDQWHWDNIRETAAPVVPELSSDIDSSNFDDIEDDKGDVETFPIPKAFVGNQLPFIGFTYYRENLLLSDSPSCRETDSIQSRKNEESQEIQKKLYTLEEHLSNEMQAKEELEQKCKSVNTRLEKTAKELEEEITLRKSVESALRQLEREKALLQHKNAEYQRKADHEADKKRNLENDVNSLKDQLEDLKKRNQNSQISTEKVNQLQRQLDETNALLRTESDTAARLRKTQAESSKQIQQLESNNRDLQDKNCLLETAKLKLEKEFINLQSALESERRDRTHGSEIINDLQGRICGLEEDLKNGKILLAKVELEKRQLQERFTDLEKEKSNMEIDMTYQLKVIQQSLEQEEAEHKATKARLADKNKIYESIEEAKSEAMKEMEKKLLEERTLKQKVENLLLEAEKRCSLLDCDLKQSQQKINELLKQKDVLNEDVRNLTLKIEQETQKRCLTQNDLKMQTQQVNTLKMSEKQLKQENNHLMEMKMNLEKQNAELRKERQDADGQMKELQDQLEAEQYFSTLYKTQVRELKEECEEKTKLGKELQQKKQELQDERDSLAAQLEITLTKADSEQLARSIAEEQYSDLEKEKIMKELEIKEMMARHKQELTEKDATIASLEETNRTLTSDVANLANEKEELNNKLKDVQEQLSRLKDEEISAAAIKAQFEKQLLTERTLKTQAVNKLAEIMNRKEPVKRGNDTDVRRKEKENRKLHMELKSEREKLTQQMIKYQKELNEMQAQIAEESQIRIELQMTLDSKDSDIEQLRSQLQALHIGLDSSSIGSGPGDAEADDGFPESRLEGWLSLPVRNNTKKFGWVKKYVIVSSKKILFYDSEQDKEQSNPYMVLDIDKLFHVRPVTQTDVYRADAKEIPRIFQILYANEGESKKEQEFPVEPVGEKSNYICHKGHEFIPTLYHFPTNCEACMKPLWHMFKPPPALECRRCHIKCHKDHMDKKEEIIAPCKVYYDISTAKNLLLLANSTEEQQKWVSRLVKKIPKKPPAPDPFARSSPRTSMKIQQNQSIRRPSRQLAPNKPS

By inhibition is commonly meant the share of the control response that was lost under treatment. For `Cn1c(-c2ccc(S(C)(=O)=O)cc2)nc2c(Sc3ccccc3)ncnc21`, the inhibition in assay [1] turned out to be 7%; in [2], 14%; in assay [3], 36%; in assay [4], 4%; in assay [5], 18%; in [6], 11%. In addition, the inhibition in [7] is 8%; in assay [8], 0%; in assay [9], 1%; in [10] it was 8%; in [11] it was 3%; in [12], 16%. The values for the inhibition in [13] and in assay [14] were 10% and 5%, respectively.
Turning to `Nc1[nH]cnc2ncnc1-2`, the inhibition in assay [1] worked out at 10%; in [2] it was 0%; in [3] it was 7%; in [4], 9%; in [5] it was 6%; in [6], 14%. Further, the inhibition is 0% in [7]; 0% in assay [8]; 0% in assay [9]; 0% in assay [10]; 17% in [11]; 19% in assay [12]. Moreover, the results for the inhibition in assay [13] and in assay [14] were 14% and 28%, respectively.
`c1ccc(CSc2ncnc3[nH]cnc23)cc1`: the inhibition in assay [1] was found to be 7%; in assay [2] it was 4%; in [3], 50%; in [4], 7%; in [5], 11%; in [6], 13%. The inhibition is 0% in assay [7]; 35% in assay [8]; 1% in assay [9]; 0% in assay [10]; 12% in assay [11]; 22% in [12]. In addition, the inhibition is 53% in assay [13] and 28% in [14].
For `c1ccc(Sc2[nH]cnc3nccc2-3)cc1`, the inhibition worked out at 0% in assay [1]; 0% in [2]; 56% in assay [3]; 41% in assay [4]; 23% in assay [5]; 0% in assay [6]. Further, the inhibition in assay [7] was determined as 6%; in assay [8] it was 11%; in assay [9], 0%; in [10], 0%; in assay [11], 4%; in [12] it was 56%. Further, the inhibition in assay [13] stood at 22%; in assay [14] it was 36%.
On to `Fc1ccc(Sc2ncnc3c2ncn3Cc2ccccc2)cc1`, for which the inhibition was 0% in [1]; 1% in assay [2]; 64% in assay [3]; 4% in [4]; 0% in assay [5]; 0% in [6]. Also, the inhibition in assay [7] came out at 0%; in assay [8] it was 0%; in [9], 0%; in assay [10], 0%; in assay [11], 0%; in assay [12] it was 16%. In addition, the inhibition is 0% in [13] and 5% in assay [14].
For `c1ccc(Sc2ncnc3[nH]cnc23)cc1`, the inhibition in assay [1] is 0%; in [2], 0%; in assay [3], 54%; in assay [4], 0%; in [5], 3%; in assay [6], 8%. Also, the inhibition in [7] was found to be 0%; in assay [8] it was 1%; in assay [9], 0%; in assay [10] it was 0%; in [11], 13%; in assay [12] it was 5%. For the same compound, the results for the inhibition in assay [13] and in [14] were 6% and 33%, respectively.
With `c1ccc(Oc2ncnc3[nH]cnc23)cc1`, the inhibition in assay [1] was found to be 0%; in [2] it was 0%; in assay [3] it was 12%; in [4], 1%; in assay [5], 8%; in assay [6], 11%. The inhibition was found to be 0% in assay [7]; 0% in [8]; 1% in assay [9]; 1% in [10]; 6% in assay [11]; 11% in [12]. The inhibition in [13] was determined as 3%; in assay [14] it was 16%.
`c1ccc(Cc2[nH]cnc3ncnc2-3)cc1`: the inhibition in [1] amounted to 30%; in assay [2], 0%; in assay [3] it was 8%; in assay [4], 3%; in assay [5] it was 7%; in [6], 7%. The inhibition in assay [7] was 2%; in assay [8] it was 5%; in assay [9], 0%; in [10] it was 0%; in assay [11], 3%; in assay [12], 0%. For the same compound, the values for the inhibition in assay [13] and in assay [14] were 9% and 1%, respectively.
As to `Fc1ccc(Cn2cnc3c(Cl)ncnc32)cc1`, the inhibition in assay [1] turned out to be 20%; in assay [2] it was 0%; in assay [3] it was 10%; in [4], 1%; in assay [5], 14%; in [6], 0%. For the same compound, the inhibition in assay [7] turned out to be 0%; in [8], 8%; in [9] it was 0%; in [10] it was 0%; in assay [11], 0%; in assay [12], 0%. Also, the inhibition came out at 4% in assay [13] and 0% in assay [14].
On to `Fc1ccc(Sc2[nH]cnc3nccc2-3)cc1`, for which the inhibition in [1] was found to be 5%; in assay [2], 0%; in assay [3], 79%; in assay [4] it was 36%; in assay [5], 15%; in [6], 0%. Also, the inhibition worked out at 3% in assay [7]; 4% in assay [8]; 2% in [9]; 6% in assay [10]; 2% in assay [11]; 52% in assay [12]. Moreover, the inhibition stood at 43% in [13] and 42% in assay [14].
`Fc1ccc(Cn2cnc3c(Sc4ccc(F)cc4)ncnc32)cc1`: the inhibition turned out to be 0% in assay [1]; 0% in [2]; 27% in assay [3]; 3% in assay [4]; 0% in assay [5]; 0% in assay [6]. The inhibition in assay [7] is 0%; in assay [8], 8%; in assay [9], 0%; in assay [10], 0%; in [11], 0%; in assay [12] it was 16%. In addition, the inhibition in assay [13] and in assay [14] was 0% throughout.
In the case of `Cn1c(Br)nc2c(Sc3ccccc3)ncnc21`, the inhibition in [1] came out at 0%; in assay [2], 1%; in assay [3], 23%; in assay [4], 0%; in assay [5] it was 5%; in [6], 0%. The inhibition turned out to be 0% in assay [7]; 19% in assay [8]; 0% in assay [9]; 0% in assay [10]; 0% in assay [11]; 23% in assay [12]. The inhibition in [13] and in [14] was 0% throughout.
In the case of `Cn1c(C#CCCO)nc2c(Sc3ccccc3)ncnc21`, the inhibition was determined as 0% in assay [1]; 33% in assay [2]; 3% in [3]; 0% in assay [4]; 18% in assay [5]; 0% in [6]. Further, the inhibition is 10% in [7]; 0% in assay [8]; 0% in assay [9]; 0% in assay [10]; 0% in assay [11]; 11% in [12]. For the same compound, the inhibition in assay [13] and in assay [14] was 0% each time.
As to `Cn1cnc2c(-c3ccc(F)cc3)ncnc21`, the inhibition worked out at 14% in assay [1]; 0% in assay [2]; 16% in assay [3]; 1% in [4]; 8% in assay [5]; 0% in assay [6]. Moreover, the inhibition worked out at 12% in assay [7]; 3% in [8]; 5% in [9]; 3% in [10]; 0% in assay [11]; 5% in assay [12]. Further, the inhibition in assay [13] worked out at 9%; in [14], 10%.
